Common to all, as to type: functional
Common to all, as to details: read-out: DIZ

Experiment [1] concerns Escherichia coli. Nature of the experiment: Antibacterial activity against Escherichia coli at 30 ug/ml after 24 hrs by agar well diffusion method. The method, boiled down: (§1)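 Agar well diffusion. Inocula were grown in nutrient broth at 37 °C for 24 h, then subcultured in nutrient broth at room temperature. Compounds were made as a 1 mg/mL DMSO stock and diluted to 30 µg/mL final. Nutrient agar plates were spread-inoculated and 6 mm wells each got 0.1 mL. Controls were amoxicillin (reference) and DMSO (negative). Incubation was 24 h at 37 °C. Inhibition zone was measured in mm as the mean of three determinations.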
A general note: A growth-free zone around the sample is the usual read-out of agar diffusion tests.

Experiment [2] relates to Xanthomonas oryzae. Nature of the experiment: Antibacterial activity against Xanthomonas oryzae at 30 ug/ml after 24 hrs by agar well diffusion method.
Experiment [3] concerns Klebsiella pneumoniae. Nature of the experiment: Antibacterial activity against Klebsiella pneumoniae at 30 ug/ml after 24 hrs by agar well diffusion method. In outline: as §1
In experiment [4] the test system is Staphylococcus aureus. Nature of the experiment: Antibacterial activity against coagulase-positive Staphylococcus aureus at 30 ug/ml after 24 hrs by agar well diffusion method. In outline:
as §1

The test system of experiment [5] is Aspergillus niger. In words: Antifungal activity against Aspergillus niger at 30 ug/ml after 72 hrs by agar well diffusion method. In outline:
(§2)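 Fungal well diffusion. Inocula were subcultured in nutrient broth for one day, then spread on solidified medium. Compounds were made as a 1 mg/mL DMSO stock and diluted to 30 µg/mL final. Each 6 mm well got 0.1 mL. Controls were bavistin (reference) and DMSO (negative). Plates stood for 3 days at room temperature. Inhibition zone was measured in mm as the mean of three determinations.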

Experiment [6] concerns Aspergillus flavus. In words: Antifungal activity against Aspergillus flavus at 30 ug/ml after 72 hrs by agar well diffusion method. In outline: as §2
For experiment [7], the system named is Fusarium oxysporum. In words: Antifungal activity against Fusarium oxysporum at 30 ug/ml after 72 hrs by agar well diffusion method. In outline: as §2

The structures appear in SMILES notation. Numbered stars: 1 amine (or outer) side, 2 acyl side, 3 side chain; on linkers, the order of the positions; unused ones are H or OH. Peptide text beside a SMILES is read from it. * marks the point of attachment. Piperazinyl(4-(2,3-Cl2Ph)) = Clc1cccc(N2CCN(*)CC2)c1Cl; Thiocarbamoyl(N-4-ClPh) = S=C(Nc1ccc(Cl)cc1)*; Thiocarbamoyl(4-MeOPh) = COc1ccc(NC(=S)*)cc1; NH(4-MeO-phenyl) = COc1ccc(N*)cc1; X1 = Fc1ccc2c(C3CCN(*)CC3)noc2c1; CO = O=C([*:1])[*:2]

Results on seven compounds are retold here after ChEMBL document CHEMBL1932971, “Synthesis of uriedo and thiouriedo derivatives of peptide conjugated heterocycles - A new class of promising antimicrobials” (2012).

Take `CC[C@H](C)[C@H](NC(=O)CNC(=O)CNC(=S)Nc1ccc(OC)cc1)C(=O)N1CCC[C@H]1C(=O)N1CCN(c2cccc(Cl)c2Cl)CC1` ({Thiocarbamoyl(4-MeOPh)}-GGIP-{Piperazinyl(4-(2,3-Cl2Ph))}): the zone of inhibition at 30 µg/mL in experiment [1] was 23 mm; in experiment [2], 19 mm; in experiment [3], 13 mm; in experiment [4], 18 mm; in experiment [5], 25 mm; in experiment [6], 21 mm. For the same compound, the zone of inhibition at 30 µg/mL in experiment [7] came to 23 mm.

For the compound `O=C(Nc1ccccc1F)N[C@@H](Cc1c[nH]c2ccccc12)C(=O)N1CCC(c2noc3cc(F)ccc23)CC1`, the zone of inhibition at 30 µg/mL in experiment [1] was found to be 11 mm; in experiment [2], 11 mm; in experiment [3], 8 mm; in experiment [4], 8 mm; in experiment [5] it was 12 mm; in experiment [6], 9 mm. Also, the zone of inhibition at 30 µg/mL in experiment [7] turned out to be 8 mm.

As to `O=C(CNC(=S)Nc1ccc(Cl)cc1)NCC(=O)N[C@@H](Cc1ccccc1)C(=O)N1CCC[C@H]1C(=O)N1CCC(c2noc3cc(F)ccc23)CC1` ({Thiocarbamoyl(N-4-ClPh)}-GGFP-X1), the zone of inhibition at 30 µg/mL was 30 mm in experiment [1]; 27 mm in experiment [2]; 26 mm in experiment [3]; 24 mm in experiment [4]; 33 mm in experiment [5]; 29 mm in experiment [6]. In addition, the zone of inhibition at 30 µg/mL in experiment [7] stood at 31 mm.

`COc1ccc(NC(=O)NCC(=O)NCC(=O)N[C@@H](Cc2ccccc2)C(=O)N2CCC[C@H]2C(=O)N2CCC(c3noc4cc(F)ccc34)CC2)cc1` ({NH(4-MeO-phenyl)-CO}-GGFP-X1): the zone of inhibition at 30 µg/mL in experiment [1] amounted to 26 mm; in experiment [2], 24 mm; in experiment [3], 19 mm; in experiment [4] it was 17 mm; in experiment [5] it was 27 mm; in experiment [6], 20 mm. Also, the zone of inhibition at 30 µg/mL in experiment [7] was 23 mm.

For the compound `CC[C@H](C)[C@H](NC(=O)CNC(=O)CNC(=S)Nc1ccc(OC)cc1)C(=O)N1CCC[C@H]1C(=O)N1CCC(c2noc3cc(F)ccc23)CC1` ({Thiocarbamoyl(4-MeOPh)}-GGIP-X1), the zone of inhibition at 30 µg/mL in experiment [1] stood at 24 mm; in experiment [2], 20 mm; in experiment [3] it was 14 mm; in experiment [4] it was 16 mm; in experiment [5] it was 26 mm; in experiment [6] it was 22 mm. Moreover, the zone of inhibition at 30 µg/mL in experiment [7] amounted to 24 mm.

Take `O=C(CNC(=S)Nc1ccc(Cl)cc1)NCC(=O)N[C@@H](Cc1ccccc1)C(=O)N1CCC[C@H]1C(=O)N1CCN(c2cccc(Cl)c2Cl)CC1` ({Thiocarbamoyl(N-4-ClPh)}-GGFP-{Piperazinyl(4-(2,3-Cl2Ph))}): the zone of inhibition at 30 µg/mL was 29 mm in experiment [1]; 26 mm in experiment [2]; 25 mm in experiment [3]; 23 mm in experiment [4]; 32 mm in experiment [5]; 28 mm in experiment [6]. The zone of inhibition at 30 µg/mL in experiment [7] came to 30 mm.

Turning to `COc1ccc(NC(=S)NCC(=O)NCC(=O)N[C@@H](Cc2ccccc2)C(=O)N2CCC[C@H]2C(=O)N2CCC(c3noc4cc(F)ccc34)CC2)cc1` ({Thiocarbamoyl(4-MeOPh)}-GGFP-X1), the zone of inhibition at 30 µg/mL in experiment [1] turned out to be 24 mm; in experiment [2] it was 22 mm; in experiment [3], 21 mm; in experiment [4], 19 mm; in experiment [5] it was 28 mm; in experiment [6] it was 23 mm. Besides, the zone of inhibition at 30 µg/mL in experiment [7] came to 25 mm.
